{
  "source": "ChEMBL document CHEMBL1138560",
  "about": "“Synthesis of amidine and amide derivatives and their evaluation for anti-inflammatory and analgesic activities” (2009)",
  "key": {"[1]": {"tested_on": "Rattus norvegicus", "assay": "Antiinflammatory activity against carrageenan-induced paw edema in Charles Foster albino rat at 50 mg/kg, po administered 30 mins before carrageenan challenge measured after 1 to 3 hrs", "type": "functional", "summary_of_the_method": "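Groups of five rats, both sexes, 120–160 g, pregnant females excluded; 30 min after oral dose, 0.20 ml of 1% fresh carrageenan in 0.9% NaCl injected into hind-paw plantar aponeurosis; paw volume by water plethysmometer before and 1–3 h after; % inhibition = [1 − Dt/Dc] × 100 versus carrageenan-only control group of five.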"}, "[2]": {"tested_on": "Mus musculus", "assay": "Analgesic activity against acetic acid-induced writhes in mouse at 50 mg/kg, po administered 30 mins before acetic acid challenge measured for 60 mins", "type": "functional", "summary_of_the_method": "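Mice of both sexes, 20–30 g, non-pregnant, groups of five; oral test dose given 30 min before 0.25 ml/mouse of 0.5% acetic acid; writhes counted over the following 60 min; group mean writhes expressed as percent decrease versus untreated control group of five mice.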"}},
  "data": [
    {"smiles": "N=C(/N=c1\\scc(-c2ccccc2)n1-c1ccc(Cl)cc1)c1ccccn1", "values": [
      {"measurement": "Activity", "setting": "[1]", "value": 17, "unit": "%"},
      {"measurement": "Activity", "setting": "[2]", "value": 12, "unit": "%"}
    ]},
    {"smiles": "N=C(/N=c1\\scc(-c2ccccc2)n1-c1ccc([N+](=O)[O-])cc1)c1ccccn1", "values": [
      {"measurement": "Activity", "setting": "[1]", "value": 26, "unit": "%"},
      {"measurement": "Activity", "setting": "[2]", "value": 18, "unit": "%"}
    ]},
    {"smiles": "N=C(/N=c1\\scc(-c2ccccc2)n1-c1ccccc1[N+](=O)[O-])c1ccccn1", "values": [
      {"measurement": "Activity", "setting": "[1]", "value": 49, "unit": "%"}
    ]},
    {"smiles": "CCOc1ccc(-c2cs/c(=N\\C(=N)c3ccccn3)n2-c2ccccc2)cc1", "values": [
      {"measurement": "Activity", "setting": "[1]", "value": 0, "unit": "%"},
      {"measurement": "Activity", "setting": "[2]", "value": 50, "unit": "%"}
    ]},
    {"smiles": "Cc1ccccc1-n1c(-c2ccccc2)cs/c1=N\\C(=N)c1ccccn1", "values": [
      {"measurement": "Activity", "setting": "[1]", "value": 0, "unit": "%"},
      {"measurement": "Activity", "setting": "[2]", "value": 50, "unit": "%"}
    ]},
    {"smiles": "COc1ccc(-n2c(-c3ccccc3)cs/c2=N\\C(=N)c2ccccn2)cc1", "values": [
      {"measurement": "Activity", "setting": "[1]", "value": 17, "unit": "%"},
      {"measurement": "Activity", "setting": "[2]", "value": 12, "unit": "%"}
    ]},
    {"smiles": "CC(=O)c1ccc(-n2c(-c3ccccc3)cs/c2=N\\C(=N)c2ccccn2)cc1", "values": [
      {"measurement": "Activity", "setting": "[1]", "value": 20, "unit": "%"},
      {"measurement": "Activity", "setting": "[2]", "value": 25, "unit": "%"}
    ]},
    {"smiles": "O=C(/N=c1\\scc(-c2ccccc2)n1-c1ccc(Cl)cc1)c1cc(=O)[nH]c(=O)[nH]1", "values": [
      {"measurement": "Activity", "setting": "[1]", "value": 2, "unit": "%"}
    ]},
    {"smiles": "O=C(CC1NC(=O)NC1=O)/N=c1\\scc(-c2ccccc2)n1-c1ccccc1[N+](=O)[O-]", "note": "(stereo unspecified)", "values": [
      {"measurement": "Activity", "setting": "[1]", "value": 17, "unit": "%"}
    ]},
    {"smiles": "O=C(CC1NC(=O)NC1=O)/N=c1\\scc(-c2ccccc2)n1-c1ccc([N+](=O)[O-])cc1", "note": "(stereo unspecified)", "values": [
      {"measurement": "Activity", "setting": "[1]", "value": 34, "unit": "%"}
    ]},
    {"smiles": "N=C(/N=c1\\scc(-c2ccc(Br)cc2)n1-c1ccc2ccccc2c1)c1ccccn1", "values": [
      {"measurement": "Activity", "setting": "[1]", "value": 0, "unit": "%"},
      {"measurement": "Activity", "setting": "[2]", "value": 40, "unit": "%"}
    ]},
    {"smiles": "COc1ccc(-n2c(-c3ccccc3)cs/c2=N\\C(=O)c2cc(=O)[nH]c(=O)[nH]2)cc1", "values": [
      {"measurement": "Activity", "setting": "[1]", "value": 9, "unit": "%"},
      {"measurement": "Activity", "setting": "[2]", "value": 8, "unit": "%"}
    ]},
    {"smiles": "CC(=O)c1ccc(-n2c(-c3ccccc3)cs/c2=N\\C(=O)c2cc(=O)[nH]c(=O)[nH]2)cc1", "values": [
      {"measurement": "Activity", "setting": "[1]", "value": 12, "unit": "%"},
      {"measurement": "Activity", "setting": "[2]", "value": 8, "unit": "%"}
    ]},
    {"smiles": "O=C(/N=c1\\scc(-c2ccccc2)n1-c1ccccc1[N+](=O)[O-])c1cc(=O)[nH]c(=O)[nH]1", "values": [
      {"measurement": "Activity", "setting": "[1]", "value": 25, "unit": "%"}
    ]},
    {"smiles": "COc1ccc(-c2cs/c(=N\\C(=O)c3cc(=O)[nH]c(=O)[nH]3)n2-c2ccc([N+](=O)[O-])cc2)cc1", "values": [
      {"measurement": "Activity", "setting": "[1]", "value": 15, "unit": "%"},
      {"measurement": "Activity", "setting": "[2]", "value": 10, "unit": "%"}
    ]},
    {"smiles": "COc1ccccc1-n1c(-c2ccccc2)cs/c1=N\\C(=N)c1ccccn1", "values": [
      {"measurement": "Activity", "setting": "[1]", "value": 23, "unit": "%"}
    ]},
    {"smiles": "O=C(CC1NC(=O)NC1=O)/N=c1\\scc(-c2ccccc2)n1-c1ccc(Cl)cc1", "note": "(stereo unspecified)", "values": [
      {"measurement": "Activity", "setting": "[1]", "value": 10, "unit": "%"},
      {"measurement": "Activity", "setting": "[2]", "value": 0, "unit": "%"}
    ]},
    {"smiles": "CC(=O)Oc1ccccc1C(=O)O", "note": "[ASPIRIN]", "values": [
      {"measurement": "Activity", "setting": "[1]", "value": 43, "unit": "%"}
    ]},
    {"smiles": "CC(C)Cc1ccc(C(C)C(=O)O)cc1", "note": "(stereo unspecified) [IBUPROFEN]", "values": [
      {"measurement": "Activity", "setting": "[1]", "value": 39, "unit": "%"},
      {"measurement": "Activity", "setting": "[2]", "value": 50, "unit": "%"}
    ]}
  ]
}
